Assay results from different studies.
Lines come from different studies, so protocols differ.
pH: 7.4

Structure (SMILES) | test | system | setting | logD
CC(C)(N)COCC(=O)N1CCC[C@H](C(=O)NCc2nc(-c3ccc(C(F)(F)F)cc3)cs2)C1 | shake flask | aqueous buffer |  | 1.4
C=CC(=O)N1CC2(CCN(c3nc4c(c(-c5cc(O)cc6ccccc56)c3F)COC(C)(C)C4)C2)C1 |  |  |  | 4.5
Clc1cccc(Nc2ncnc3ccc(-c4cccc(N5CCOCC5)c4)cc23)c1 | shake flask | aqueous buffer |  | 5.3
O=C(O)c1ccc(NS(=O)(=O)c2ccc(Cl)c(Cl)c2)cc1F | shake flask | aqueous buffer |  | -0.2
CNS(=O)(=O)c1ccc(Nc2ncc(C(F)(F)F)c(N3CCC[C@](C)(O)C3)n2)c(C)c1 | shake flask | aqueous buffer | 1 h | 3.4
C=C1C[C@@]23CC[C@H]4[C@@](C)(CCC[C@@]4(C)C(=O)O[C@@H]4O[C@H](CO)[C@@H](O)[C@H](O)[C@H]4O)[C@@H]2CC[C@]1(O[C@@H]1O[C@H](CO)[C@@H](O)[C@H](O)[C@H]1O[C@@H]1O[C@H](CO)[C@@H](O)[C@H](O)[C@H]1O)C3 | shake flask | aqueous buffer |  | -1.51
CN1CCN(c2cccc(-c3ccc4ncnc(Nc5ccc(Cl)c(C(F)(F)F)c5)c4c3)c2)CC1 | shake flask | aqueous buffer |  | > 4.3
N=C(CC(O)c1cc2c(F)cc(F)cc2c2cc(C(F)(F)F)ccc12)Nc1ccc(F)c(F)c1 (centres unmarked) |  |  |  | 4.96
C[C@H]1[C@@H](C(=O)NCc2nc(-c3ccc(C#N)cc3)cs2)CCCN1C(=O)[C@H]1CCC(=O)O1 | shake flask | aqueous buffer |  | 1.4
Cc1nc(Nc2ncnc3ccc(-c4cccc(N5CCOCC5)c4)cc23)oc1C | shake flask | aqueous buffer |  | 4.3
N#Cc1ccc(-c2csc(CNC(=O)[C@H]3CCCN(C(=O)CCN)C3)n2)cc1 | shake flask | aqueous buffer |  | -0.69
CN1CCN(c2ccc(-c3ccc4nncc(Nc5ccc(OC(F)(F)F)cc5)c4c3)cc2)CC1 | shake flask | aqueous buffer |  | 5.1
O=C(NCc1nc(-c2ccc(C(F)(F)F)cc2)cs1)[C@H]1CCCN(C(=O)CO[C@H]2CCCNC2)C1 | shake flask | aqueous buffer |  | 0.81
CNS(=O)(=O)c1ccc(Nc2ncc3cc(Cl)c(=O)n(C4CCCC4)c3n2)c(C)c1 | shake flask | aqueous buffer | 1 h | 3.8
O=C(O)c1ccc(NS(=O)(=O)c2ccc(Cl)c(Cl)c2)c2ncccc12 | shake flask | aqueous buffer |  | 0.9
C[C@@H]1COCCN1c1cccc(-c2ccc3ncnc(Nc4ncco4)c3c2)c1 | shake flask | aqueous buffer |  | 4.2
CNS(=O)(=O)c1ccc(Nc2ncc(C(F)(F)F)c([C@H]3CC[C@@](C)(O)CC3)n2)c(C)c1 | shake flask | aqueous buffer | 1 h | 4
Clc1ccc(Nc2ncnc3ccc(-c4cccc(N5CCOCC5)c4)cc23)cc1 | shake flask | aqueous buffer |  | > 4.6
C[C@H](O)c1cnc(NS(=O)(=O)c2ccc(Cl)c(Cl)c2)nc1 | shake flask | aqueous buffer |  | 0.5
Cc1ccc(Nc2ncnc3ccc(-c4cccc(N5CCOCC5)c4)cc23)cc1 | shake flask | aqueous buffer |  | > 4.1
COc1cnc(Nc2cnnc3ccc(-c4ccc(N5CCN(C)CC5)cc4)cc23)nc1 | shake flask | aqueous buffer |  | 3.2
Cn1cc2c(C(=O)O)ccc(NS(=O)(=O)c3ccc(Cl)c(Cl)c3)c2n1 | shake flask | aqueous buffer |  | 0.5
CCOCC(=O)N1CCC[C@H](C(=O)NCc2nc(-c3ccc(C#N)nc3)cs2)C1 | shake flask | aqueous buffer |  | 1
C=CC(=O)N1CC2(CCN(c3nc4c(c(-c5c(C)ccc6[nH]ncc56)c3C#N)CCC(C)(C)C4)C2)C1 |  |  |  | 4.3
CCN(CC)c1ccc(C=NNC(=O)c2ccccn2)c(O)c1 | shake flask | aqueous buffer | 24 h | 3.48
C[C@H]1CN(c2cccc(-c3ccc4ncnc(Nc5ncco5)c4c3)c2)CCO1 | shake flask | aqueous buffer |  | > 4.3
N[C@@H](COCC(=O)N1CCC[C@H](C(=O)NCc2nc(-c3ccc(C(F)(F)F)cc3)cs2)C1)c1ccccc1 | shake flask | aqueous buffer |  | 3
Cn1cc(Nc2ncnc3ccc(-c4cccc(N5CCOCC5)c4)cc23)cn1 | shake flask | aqueous buffer |  | 3.7
C=CC(=O)N1CC2(CCN(c3nc4c(c(-c5c(C)ccc6[nH]ncc56)c3C#N)COC(C)(C)C4)C2)C1 |  |  |  | 2.8
